HNF4A DNA FP: change in binding of human HNF4A to DNA, primary screen, biochemical, fluorescence polarization, FITC-DNA | 1 h | activity change, % at 10 µM | actives 0.3% (n = 360,000); in the data active means activity change above about 30%, passing the limit was not always enough
Target sequence (P41235 whole entry, looked up): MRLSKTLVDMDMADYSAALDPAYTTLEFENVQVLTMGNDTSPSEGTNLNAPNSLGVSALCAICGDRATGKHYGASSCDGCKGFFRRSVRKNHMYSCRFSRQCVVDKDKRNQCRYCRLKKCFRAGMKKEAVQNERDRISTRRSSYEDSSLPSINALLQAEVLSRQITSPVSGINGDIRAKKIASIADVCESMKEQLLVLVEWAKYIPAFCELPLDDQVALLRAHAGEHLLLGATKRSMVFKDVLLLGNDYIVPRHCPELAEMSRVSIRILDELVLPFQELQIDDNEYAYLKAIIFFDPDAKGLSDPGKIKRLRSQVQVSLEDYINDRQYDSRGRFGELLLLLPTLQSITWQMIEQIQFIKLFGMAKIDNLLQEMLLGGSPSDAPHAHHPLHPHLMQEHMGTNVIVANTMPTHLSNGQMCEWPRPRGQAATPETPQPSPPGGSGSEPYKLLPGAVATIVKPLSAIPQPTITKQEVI
PP1 counter: PP1-alpha phosphatase inhibitors, primary screen, counter-screen for PP5 inhibitor project, biochemical, fluorescence, OMFP substrate, single point. actives 0.9% (n = 320,000). purified PP1alpha. inhibition, % at 6.7 µM. Serine/threonine-protein phosphatase PP1-alpha catalytic subunit (Homo sapiens), P62136;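 active means inhibition above the mean inhibition of all tested compounds plus 3 SD, computed separately for each screening campaign, cut at about 15% in these data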
NadD inh: inhibitors of S. aureus NadD, primary screen, biochemical, colorimetric, uHTS. Nicotinate-nucleotide adenylyltransferase NadD (Staphylococcus aureus N315). purified NadD enzyme, colorimetric absorbance read-out. inhibition, % at 20 µM. actives 0.78% (n = 360,000); in the data active means inhibition above about 26%
Rpn11 inh: Rpn11 (PSMD14) deubiquitinase inhibitors, primary screen, biochemical, fluorescence polarization, uHTS. 26S proteasome non-ATPase regulatory subunit 14 (Homo sapiens), O00487. human 26S proteasome, Ub4-pepOG fluorescence polarization; 20S core pre-blocked with epoxomicin. inhibition, % at 20 µM. actives 0.59% (n = 360,000). AID 588493, 2011;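 active means inhibition at 20 µM, scaled to each plate's controls, above about 33%, limit read from the data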
TPT1 inhibitor: Candida albicans TPT1 enzyme inhibitors, primary screen, biochemical, fluorescence polarization; actives 0.81% (n = 300,000); tRNA 2'-phosphotransferase TPT1 (Candida albicans SC5314); inhibition, % at 5 µM; recombinant caTPT1, FP RNA substrate dephosphorylation; AID 1962, 2009;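 active means inhibition above the mean of all tested compounds plus 3 SD, set per screening campaign, cut at about 24% in these data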;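 further: plate controls were DMSO alone for no effect and ferristatin control at 100 nM for full effect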
CSN inh: inhibitors of CSN-mediated cullin deneddylation, primary screen, biochemical, fluorescence polarization, uHTS | COP9 signalosome complex subunit 5 (Homo sapiens), Q92905 | Purified CSN, SCF-Nedd8-OG deneddylation | inhibition, % at 12.5 µM | actives 0.38% (n = 360,000) | AID 651999, 2013;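 active means pattern-corrected inhibition above about 35%, with an unprinted fluorescence ratio check between 0.5 and 1.5, limit read from the data, passing the limit was not always enough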;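 further: 0% = enzyme with substrate and 100% = substrate without enzyme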
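Material: purified human Csn5 enzyme expressed in HEK293T cells / Medium: Tris buffer pH 7.5, NaCl, DTT, Tween-20, trehalose, ovalbumin / Compound dosing: 12.5 µM single point / Schedule: 90 min incubation of compound, enzyme and substrate at room temperature / Signal: fluorescence polarization of the substrate / Control set: no-enzyme wells high, enzyme-with-substrate wells low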
TPT1 inh confirm: Candida albicans TPT1 inhibitors, confirmation, biochemical, fluorescence polarization, triplicate | shares compounds with TPT1 inhibitor | recombinant caTPT1, RNase T1 coupled | inhibition, % at 5 µM | actives 74% (n = 2,400) | AID 2149, 2009;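 active means inhibition above the primary screen limit, the mean inhibition of all tested compounds plus 3 SD, cut at about 25% in these data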
RNase T1 inh: RNase T1 inhibitors, counter-screen for TPT1 inhibitor project, biochemical, fluorescence polarization; shares compounds with TPT1 inhibitor; RNase T1 cleavage, 1536-well; inhibition, % at 5 µM; actives 83% (n = 2,400); AID 2153, 2009;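 active means inhibition above the solvent-only control well mean plus 3 SD, limit set per screening run, cut at about 23% in these data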;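 further: plate controls were DMSO wells with enzyme for no effect and wells without RNase T1 for full effect; inhibitors block cleavage so intact labeled substrate keeps polarization high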
Target sequence (P00651 whole entry, looked up): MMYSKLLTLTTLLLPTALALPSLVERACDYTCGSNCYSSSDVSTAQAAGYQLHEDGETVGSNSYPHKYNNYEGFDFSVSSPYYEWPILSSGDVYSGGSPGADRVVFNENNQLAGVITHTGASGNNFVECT
An asterisk follows results filed as active; · = no result given. An excerpt weighted towards active compounds, which were near 2.7% of everything screened.

SMILES	HNF4A DNA FP	PP1 counter	NadD inh	Rpn11 inh	TPT1 inhibitor	CSN inh	TPT1 inh confirm	RNase T1 inh
O=C1NC(=O)N(c2ccc(Br)cc2)C(=O)/C1=C/c1ccsc1	5.5	-2.8	2.8	16.2	30.2*	12.8	14.4	20.1
COC(=O)C1=C(c2ccc(S(C)(=O)=O)cc2)C[C@@H]2CC[C@H]1N2C(=O)NCc1cccc2ccccc12	-0.4	-2.3	-5.7	-2.7	0.5	-5.3	·	·
CCCCn1c(O)c(C(=O)/C=C/c2c[nH]c3ccccc23)c(=O)[nH]c1=O	149.7	-1.8	9.8	·	120.5*	-76.2	177.9*	161.1*
O=c1[nH]c(=O)n(CCC2=CCCCC2)c(O)c1C=NCCN1CCNCC1	27.2	4.5	20.6	·	27.1*	17.7	43.7*	54.7*
O=c1[nH]c(=O)n(Cc2ccccc2)c(O)c1C=NCCCn1ccnc1	19.6	-1.5	-0.6	15.7	48.3*	8.9	34.8*	44.9*
Cc1cccc(-n2c(/C=C/c3ccc([N+](=O)[O-])o3)nc3ccccc3c2=O)c1	150.5	-0.9	8.7	·	40.4*	116.9	56.0*	52.2*
CCC(C)N1C(=O)/C(=C/c2ccc3c(c2)CCN3CCCCl)C(=O)NC1=S (centres undefined)	-9.9	-0.3	39.7*	·	40.6*	21.7	56.4*	71.9*
Cc1cccc(N2C(=O)NC(=O)/C(=C/c3cc4c(cc3[N+](=O)[O-])OCO4)C2=O)c1	-0.8	-1.9	2.2	-2.6	-0.5	-1.4	·	·
O=c1[nH]c(=O)n(-c2ccccc2F)c(O)c1/C=C1\C=Nc2ccccc21	1.1	-1.5	-2.4	22.6	55.6*	11.6	17.7	28.7*
O=c1[nH]c(=O)n(-c2ccc(F)cc2)c(O)c1/C=C1\C=Nc2ccccc21	0.5	1.6	-3.0	34.2	51.2*	7.6	69.6*	76.7*
CN(C)c1ccc(C=C(C#N)C#N)cc1	-0.7	-0.7	-2.4	6.0	39.9*	-12.1	47.7*	59.8*
CN1CCC(=O)N(CCN=[N+]=[N-])CC1	10.2	-8.3	-1.6	-2.1	-3.5	8.2	·	·
N#CC(C#N)=Cc1ccc(-c2ccccc2)o1	·	-4.6	·	·	36.7*	·	36.1*	64.2*
O=C1NCN(c2ccccc2)C12CCN(C(c1ccccc1)c1nnnn1-c1ccc3c(c1)OCCO3)CC2 (centres undefined)	1.2	·	18.8	-9.9	·	-3.5	·	·
O=c1[nH]c(=O)n(Cc2ccco2)c(O)c1C=NCCN1CCOCC1	8.9	-3.2	6.1	14.8	24.8*	13.3	30.1*	41.9*
O=c1[nH]c(=O)n(Cc2ccccc2)c(O)c1C=NCCN1CCNCC1	1.4	-2.6	-7.7	5.3	2.2	2.8	·	·
O=c1[nH]c(=O)n(-c2cccc(Cl)c2)c(O)c1/C=N/c1ccccn1	10.7	7.2	-1.2	9.9	30.0*	2.5	18.3	24.2*
C=CCN1C(=O)NC(=O)/C(=C/c2ccc(N(C)C)c(Br)c2)C1=O	0.8	0.0	0.3	-0.3	-0.2	-5.1	·	·
COc1cc(/C=C2\C(=O)NC(=O)N(c3ccc(C)cc3)C2=O)cc(OC)c1O	2.2	-3.8	6.6	5.4	30.6*	1.1	11.9	18.9
CNS(=O)(=O)c1ccc(N=Cc2c(O)n(-c3cccc(C)c3)c(=O)[nH]c2=O)cc1	1.8	-2.9	-8.7	2.8	25.7*	17.1	13.6	24.0*
CCOC(=O)COc1ccc(/C=C2\C(=O)NC(=S)N(c3ccc(OC)cc3)C2=O)cc1OC	1.6	-0.9	-6.8	11.4	1.1	-4.9	·	·
CN1C(=O)C(=CN2CCN(C(=O)c3ccco3)CC2)C(=O)N(C)C1=S	5.0	-8.5	-1.7	16.1	9.8	3.4	·	·
COC(=O)C1=C(c2cc3ccccc3s2)C[C@@H]2CC[C@H]1N2C(=O)N1CCC(C)CC1	-3.9	4.0	-9.2	-7.0	0.3	-2.7	·	·
O=C1c2ccccc2-n2nncc2C2c3cc(Br)ccc3CCN12 (centres undefined)	2.5	·	-4.5	15.9	·	2.7	·	·
Cn1cccc1/C=C1\C(=O)NC(=O)N(Cc2ccccc2)C1=O	26.2	-0.6	-1.4	10.5	24.9*	0.1	21.7	33.8*
SMILES	HNF4A DNA FP	PP1 counter	NadD inh	Rpn11 inh	TPT1 inhibitor	CSN inh	TPT1 inh confirm	RNase T1 inh
N#Cc1c(/N=C/c2ccc(O)cc2O)sc2c1C1CCN2CC1	40.4*	-1.2	-4.7	38.3	65.0*	33.2	106.3*	107.3*
Cc1nc2ccccc2c(=O)n1/N=C/c1cc(Br)cc(Br)c1O	13.0	4.6	2.0	·	20.6	34.9	·	·
Cc1ccccc1N1C(=O)CC(=O)NC1=O	1.9	-3.7	6.7	4.5	8.4	-2.8	·	·
O=C1NC(=O)N(c2cccc(Br)c2)C(=O)/C1=C/c1ccsc1	1.1	-7.3	5.9	28.6	91.5*	13.3	69.5*	71.6*
N=Cc1c(O)n(-c2cccc(Cl)c2)c(=O)[nH]c1=O	3.1	-2.5	3.2	-1.0	5.2	3.8	·	·
CC(C)(C)n1nnnc1C(C1CC1)N1CCC2(CC1)C(=O)NCN2c1ccccc1 (centres undefined)	9.0	·	-4.9	-2.4	·	-7.5	·	·
CC1(C)OC(c2ccccc2)=C/C(=C/C=C2C(=O)NC(=S)NC2=O)O1	·	3.5	·	·	128.9*	·	77.4*	76.2*
Cc1ccc(-n2c(O)c(C=Nc3ccc(S(=O)(=O)N(C)C)cc3)c(=O)[nH]c2=O)cc1	-3.5	-1.3	5.9	3.7	26.1*	9.4	8.6	13.7
CCn1c(O)c(/C=N/NC(=O)c2ccncc2)c(=O)[nH]c1=S	-1.2	-4.6	-5.2	12.5	6.4	10.8	·	·
O=Cc1c(C(=O)O)n(Cc2ccc(Cl)cc2)c2ccccc12	80.8*	-0.4	7.0	·	76.6*	60.2*	174.1*	161.0*
O=c1[nH]c(O)c(N=Nc2ccc(S(=O)(=O)N3CCOCC3)cc2)c(=O)[nH]1	2.1	2.0	-0.2	-4.9	-2.5	6.9	·	·
Cc1cc(OCC(=O)N2CCC(C(=O)O)CC2)c2c3c(c(=O)oc2c1)CCCC3	4.9	-5.6	6.4	1.3	-3.5	5.4	·	·

Compound activity as filed in PubChem.
